Reference: article PMC4764508 (Journal of the American Chemical Society, 2015)
Like-named read-outs stand apart in the source and are kept apart here. Blank lines part the entries; values can stand above or below the compound they belong to.

Assays:
[1] = assay type: physicochemical; conditions: 1 mM complex, 25 mM Zn2+, 50 mM pH 6.0 MES buffer, 37 °C, 1.4T
[2] = Biodistribution in rats by ICP-MS; conditions: rat, in vivo
[3] = Mn blood pharmacokinetics and plasma speciation in rats; conditions: rat, HPLC-ICP-MS
in vivo = conditions: rat
[4] = rat, in vivo
[5] = Variable temperature 17O NMR: hydration state and water exchange; assay type: physicochemical; conditions: for ΔH^≠: water exchange; for kex^310: water exchange rate at 310 K
Procedure, shortened: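 Transverse relaxivity of H217O was measured with the Mn complex present across a range of temperatures. The data were fitted to derive water exchange parameters, including kex at 310 K and ΔH, and the Mn-17O hyperfine coupling constant.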

T1 relaxivity = assay type: physicochemical; conditions: for Relaxivity r1 in pH 7.4 buffer: pH 7.4 Tris buffer
[6] = tested on: carotid artery thrombus (fibrin); assay: MR imaging of carotid artery thrombosis in a rat model, 1.5T; assay type: in vivo
Procedure, shortened: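 In a rat carotid artery thrombosis model, 3D T1-weighted gradient-echo MRI with arterial inflow suppression was run at 1.5T. Scans were taken before and immediately after injection of 10 μmol/kg probe (40 μmol/kg metal) and repeated over 1 h; N=4 per probe. Thrombus-to-muscle and contralateral vessel-to-muscle CNR were followed over time. Thrombosis was confirmed by H&E histology. Error bars are SEM.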

[7] = Mn tissue content by ICP-MS 24h after injection in mice; assay type: in vivo, mouse
Procedure, shortened: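 Mice (N=4) received test compound i.v. at 60 μmol/kg. Tissue Mn was measured by ICP-MS at 24 h and compared with endogenous Mn in naive mice (N=4). Results were expressed as nmol/g and as %ID/g. Elevation above baseline was tested at P<0.05.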

[8] = assay type: physicochemical; conditions: from Kcomp determined using CDTA challenge
Procedure, shortened: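 The conditional stability constant at pH 7.4 came from direct competition of the Mn complex with CDTA, with species monitored by LC-MS. The effective constant was derived from the competition constant Kcomp. pMn was calculated as -log[free Mn] with [M] = [L] = 10 μM.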

[9] = Mn2+ thermodynamic stability constants by pH-potentiometry; assay type: physicochemical
Procedure, shortened: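 The ligand was titrated by pH-potentiometry in the presence of 1 equiv MnCl2 at 25 °C and I = 0.15 M NaCl. KML = [ML]/([M][L]) and KHML = [HML]/([ML][H]). Effective formation constants were derived at pH 7.4. pMn is -log[free Mn] when [M] = [L] = 10 μM.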

[10] = target: bovine serum albumin (BSA) (Bos taurus, UniProt P02769); assay: Protein bound fraction by ultra-filtration; assay type: in vitro ADME; conditions: 150-300 μM solution
Sequence of bovine serum albumin (BSA) (P02769 25-607): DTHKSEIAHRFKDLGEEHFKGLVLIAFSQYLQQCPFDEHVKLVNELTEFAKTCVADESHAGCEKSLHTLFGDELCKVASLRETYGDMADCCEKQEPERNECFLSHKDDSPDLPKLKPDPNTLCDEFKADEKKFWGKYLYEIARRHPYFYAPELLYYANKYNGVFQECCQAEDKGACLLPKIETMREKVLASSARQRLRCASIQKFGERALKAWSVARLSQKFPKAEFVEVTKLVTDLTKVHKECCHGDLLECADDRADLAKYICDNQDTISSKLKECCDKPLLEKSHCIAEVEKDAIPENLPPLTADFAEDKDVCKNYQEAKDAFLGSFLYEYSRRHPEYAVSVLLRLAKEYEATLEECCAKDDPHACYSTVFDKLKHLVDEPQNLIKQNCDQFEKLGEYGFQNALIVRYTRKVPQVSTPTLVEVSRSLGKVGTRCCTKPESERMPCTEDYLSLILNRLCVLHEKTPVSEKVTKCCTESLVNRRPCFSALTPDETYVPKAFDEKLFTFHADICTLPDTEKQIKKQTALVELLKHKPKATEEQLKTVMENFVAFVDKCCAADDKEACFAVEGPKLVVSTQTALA

[11] = Protein bound fraction by ultra-filtration; assay type: in vitro ADME, bovine; conditions: 150-300 μM solution
[12] = Dynamic MRI clearance kinetics in mice; assay type: in vivo, balb/C mouse; conditions: 60 μmol/kg i.v., monoexponential fit of nSNR vs time
[13] = cited from earlier work
[14] = rat, plateau by 35 minutes post injection

SMILES: O.O=C([O-])CN(CC(=O)[O-])C1CCCCC1N(CC(=O)[O-])CC(=O)[O-].[Mn+2] (stereo not shown) [[Mn(CDTA)(H2O)]^2-]
Pseudo-first order rate constant of transmetallation [1]: 1.10±0.01 × 10^-3 s^-1

SMILES: CC[C@H](C)[C@H](NC(=O)[C@H](Cc1ccc(O)cc1)NC(=O)[C@@H]1CSSC[C@H](NC(=O)[C@@H](CCC(=O)O)NC(=O)[C@H](Cc2ccc(O)cc2)NC(=O)[C@H](CNC(=O)c2ccc(CN(CC(=O)O)C3CCCCC3N(CC(=O)O)CC(=O)O)nc2)NC(=O)c2ccc(CN(CC(=O)O)C3CCCCC3N(CC(=O)O)CC(=O)O)nc2)C(=O)N2C[C@H](O)C[C@H]2C(=O)N[C@@H](Cc2ccc(O)c(Cl)c2)C(=O)NCC(=O)N[C@@H](CC(C)C)C(=O)N1)C(=O)N[C@@H](CCC(N)=O)C(=O)NCc1ccc(CNC(=O)[C@H](CNC(=O)c2ccc(CN(CC(=O)O)C3CCCCC3N(CC(=O)O)CC(=O)O)nc2)NC(=O)c2ccc(CN(CC(=O)O)C3CCCCC3N(CC(=O)O)CC(=O)O)nc2)cc1 (stereo partly shown) [Mn-FBP]
Eliminated after 24 hr [2]: > 99% | Mn in muscle at 24h [2]: 0.02±0.02% of the injected dose per gram tissue | Mn dechelation in blood plasma (Mn speciation) [3]: no evidence of Mn dechelation | half-life (in vivo): 23.5 ± 13.4 min | Total Mn blood clearance t1/2 [4]: 22.6 ± 6.8 min | Hydration state (q) [5]: 1 | Mn-17O hyperfine coupling constant AO/ħ [5]: 2.82±0.040 ×10^7 rad/s | Water exchange rate kex ([5]; 37 °C): 1.1e+08 s⁻¹ | ΔH^≠ [5]: 39.7 kJ/mol | kex^310 [5]: 1.1±0.04 ×10^8 s^-1 | Molecular relaxivity relative to per Mn values (T1 relaxivity): 4 fold | Relaxivity in human fibrinogen solution compared with buffer (T1 relaxivity; 1.4 T, 37 °C): unchanged | Relaxivity r1 in 4.5% w/v BSA solution (T1 relaxivity; 1.4 T, 37 °C, per Mn): 11.4 mM⁻¹ s⁻¹ | Relaxivity r1 in bovine blood plasma (T1 relaxivity; 1.4 T, 37 °C, per Mn): 10.7 mM⁻¹ s⁻¹ | Relaxivity r1 in human fibrin gel (T1 relaxivity; fibrinogen converted to fibrin gel, 1.4 T, 37 °C, per Mn): 13.5 mM⁻¹ s⁻¹ | Increase in relaxivity in the presence of fibrin (T1 relaxivity; human fibrin gel vs buffer): 60% | Relaxivity r1 in pH 7.4 buffer (T1 relaxivity; 1.4 T, 37 °C, per Mn): 8.5 mM^-1s^-1 | Per Mn relaxivity relative to [Mn(PyC3A)(H2O)]^- (T1 relaxivity; pH 7.4 buffer): 4 fold | Thrombus enhancement compared with EP-2104R ([6]; rat model of arterial thrombosis): equivalent thrombus enhancement | Increase of thrombus-to-muscle CNR post injection ([6]; rat, 10 μmol/kg probe): more than 5 fold | Peak CNR vs. muscle, contralateral vessel [6, 14]: 5.6±1.5 | Peak CNR vs. muscle, thrombus [6, 14]: 32.9±4.0

Elimination by 24h [7]: > 99% | Injected dose remaining in the body at 24 hours [7]: less than 1% | Mn remaining in liver and kidneys at 24h ([7]; 60 μmol/kg i.v., ICP-MS): < 0.05 %ID/g | logKpH 7.4 (effective formation constant at pH 7.4) [8]: 11.40 | logKML ([9]; Mn(II) complex, pH-potentiometry, 25 °C, I = 0.15 M NaCl): 14.14 | logKpH 7.4 (effective formation constant at pH 7.4) ([9]; from potentiometric titration, 25 °C, 0.15 M NaCl): 11.34 | Stability relative to [Mn(DPDP)]^3- at pH 7.4 ([9]; pH 7.4): > 10^5 times | Fraction protein bound in 4.5% w/v BSA solution [10]: 1-5% | Fraction protein bound in plasma [11]: 1-5% | Hydration state (q) [5]: 1 | Mn-17O hyperfine coupling constant AO/ħ [5]: 2.87±0.080 ×10^7 rad/s | Blood clearance t1/2 [12]: 7.8 ± 3.0 min
SMILES: O.O=C([O-])CN(CC(=O)[O-])C1CCCCC1N(CC(=O)[O-])Cc1ccccn1.[Mn+2] (stereo not shown) [[Mn(PyC3A)(H2O)]^-]
Mn levels in all other tissues at 24h vs naïve mice ([7]; 60 μmol/kg i.v., ICP-MS): not elevated above endogenous basal levels | Pseudo-first order rate constant of transmetallation [1]: 6.76±0.03 × 10^-4 s^-1 | ΔH^≠ [5]: 37.2 kJ/mol | kex^310 [5]: 1.0±0.02 ×10^8 s^-1 | Relaxivity r1 in 4.5% w/v BSA solution (T1 relaxivity; 1.4 T, 37 °C, per Mn): 3.4 mM⁻¹ s⁻¹ | Relaxivity r1 in bovine blood plasma (T1 relaxivity; 1.4 T, 37 °C, per Mn): 3.8 mM⁻¹ s⁻¹ | Relaxivity r1 in pH 7.4 buffer (T1 relaxivity; 1.4 T, 37 °C, per Mn): 2.1 mM^-1s^-1

pH by which complexation is complete ([9]; 1 mM each Mn2+ and PyC3A, 0.15M NaCl, 25 °C): 4.5
SMILES: O=C(O)CN(CC(=O)O)C1CCCCC1N(CC(=O)O)Cc1ccccn1 (stereo not drawn) [PyC3A, N-picolyl-N,N′,N′-trans-1,2-cyclohexylenediaminetriacetate]

SMILES: O=C([O-])CN1CCN(CC(=O)[O-])CCN(CC(=O)[O-])CCN(CC(=O)[O-])CC1.[Gd+3] [Gd-DOTA]
Relaxivity in plasma [13]: 3.6 mM⁻¹ s⁻¹

SMILES: O=C([O-])CN(CCN(CC(=O)[O-])CC(=O)[O-])CCN(CC(=O)[O-])CC(=O)[O-].[Gd+3] [[Gd(DTPA)(H2O)]^2-]
Relaxivity in plasma [13]: 4.1 mM⁻¹ s⁻¹ | Pseudo-first order rate constant of transmetallation [1]: 1.41±0.31 × 10^-2 s^-1
